According to ChEMBL document CHEMBL1146602, “4-Hydroxymethyl-3-aminoacridine derivatives as a new family of anticancer agents” (J Med Chem, 2003):

Columns and labels:
HT-29 = assay: In vitro cytotoxicity against HT-29 (human colon cancer) cell line.; format: functional, cell-based
Method in brief: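 HT29 colon adenocarcinoma cells in DMEM with 10% FCS, seeded at 5×10^4 cells/well and grown 2 days, then exposed 24 h to compounds in DMSO (DMSO controls). Cells washed with PBS and regrown 3 days drug-free. Survival read by MTT (30 min, 100 µg/well), formazan dissolved in DMSO, A540, as % of controls. IC50 taken from regression curves.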

L1210 = assay: In vitro cytotoxic against L1210 (murine leukemia) cell line.; format: functional, cell-based; details: Mus musculus
Method in brief: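 L1210 mouse leukaemia cells in DMEM with 10% FCS, seeded at 10⁵ cells/mL and grown 24 h (about 3×10^5 cells/mL). Compounds added in DMSO at increasing concentrations, in duplicate, against DMSO controls. Cells counted with a Coulter counter after a further 24 h at 37 °C, 5% CO2. IC50 (50% reduction in cell number versus controls) taken from regression curves.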

A549 = assay: In vitro cytotoxicity against A549 (human lung carcinoma) cell line.; format: functional, cell-based
Method in brief: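 Clonogenic test on A549 lung adenocarcinoma cells in F12-K with 10% FCS, plated at 200 cells/well. After 24 h, exposed 24 h to compounds at various concentrations, washed with PBS, then grown 14 days drug-free. Giemsa-stained colonies counted; survival as % of untreated controls.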

[1] = Partition coefficient (logP); format: physicochemical; details: octanol/water

Compound	IC50 (HT-29)	IC50 (L1210)	IC50 (A549)	logP [1]
CNc1ccc2cc3ccc(N(C)S(C)(=O)=O)cc3nc2c1CO	1.2 µM	0.2 µM	0.3 µM	1.56
CCOC(=O)Nc1ccc2cc3ccc4c(c3nc2c1)COC(=O)N4	11 µM	2.7 µM	2.2 µM	2
CCOC(=O)Nc1ccc2cc3ccc4c(c3nc2c1)COCN4C(=O)OCC	> 100 µM	84 µM	19 µM	3.12
CCOC(=O)Nc1ccc2cc3ccc4c(c3nc2c1)COCN4	1.3 µM	0.08 µM	> 0.05 µM	2.07
Nc1ccc2cc3ccccc3nc2c1CO	0.025 µM	0.02 µM	0.005 µM	1.77
CS(=O)(=O)Nc1ccc2cc3ccc4c(c3nc2c1)COCN4	12 µM	6.2 µM	6 µM	0.7
CCOC(=O)N1COCc2c1ccc1cc3ccc(NC)c(CO)c3nc21	4.2 µM	1.5 µM	0.35 µM	1.75
CCOC(=O)Nc1ccc2cc3ccc(NC)c(CO)c3nc2c1	0.35 µM	0.09 µM	0.03 µM	1.97
CN(C)c1ccc2cc3ccccc3nc2c1CO	14 µM	6 µM	13 µM	2.2
CN1COCc2c1ccc1cc3ccc4c(c3nc21)COC(=O)N4	9 µM	1 µM	0.45 µM	1.7
c1cc2cc3ccc4c(c3nc2c2c1NCOC2)COCN4	1.5 µM	0.35 µM	0.02 µM	2.17
CN(c1ccc2cc3ccc4c(c3nc2c1)COCN4)S(C)(=O)=O	2.3 µM	0.6 µM	1.3 µM	1.54
O=C1Nc2ccc3cc4ccccc4nc3c2CO1	17 µM	2.8 µM	7 µM	1.64
CCOC(=O)Nc1ccc2cc3ccc(N)c(CO)c3nc2c1	0.04 µM	0.01 µM	0.01 µM	1.55
CNc1ccc2cc3ccc4c(c3nc2c1CO)COCN4	2 µM	0.5 µM	0.1 µM	1.65
CCOC(=O)N1COCc2c1ccc1cc3ccc4c(c3nc21)COCN4C(=O)OCC	1 µM	> 200 µM	3.5 µM	2.5
CN1COCc2c1ccc1cc3ccc(N)c(CO)c3nc21	0.3 µM	0.65 µM	0.05 µM	1.64
CNc1ccc2cc3ccc(NS(C)(=O)=O)cc3nc2c1CO	29 µM	2.8 µM	4.4 µM	0.55
CNc1ccc2cc3ccc4c(c3nc2c1CO)COCN4S(C)(=O)=O	3.7 µM	1.6 µM	0.1 µM	1.2
CNc1ccc2cc3ccccc3nc2c1CO	2.5 µM	1.1 µM	1.4 µM	2.1
